In ChEMBL document CHEMBL1152233, “The identification of pyrazolo[1,5-a]pyridines as potent p38 kinase inhibitors” (Bioorg Med Chem Lett, 2008):
Values belong to the compound of their own block, whether it stands above or below them.

Key:
[1] = target: Mitogen-activated protein kinase 14 (Homo sapiens, UniProt Q16539); assay: Inhibition of GST-fused p38alpha expressed in Escherichia coli
Outline: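 GST-tagged p38 and MEK6 at the N-terminus, purified from E. coli. Reaction ran 60 min at rt, was EDTA-quenched, and was read with streptavidin SPA beads. IC50 was fitted from % inhibition against ±EDTA controls. Values are means of >2 experiments.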

[2] = Metabolic stability in rat liver S9 microsomal fraction assessed as parent compound turnover after 30 mins; format: ADME, subcellular; conditions: read-out: Stability
Outline: (§1)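 Test compound was incubated with liver S9 fraction (5 mg protein/mL) for 30 min. Read-out is % turnover of parent compound. Values are means of ≥2 incubations.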

[3] = Metabolic stability in dog liver S9 microsomal fraction assessed as parent compound turnover after 30 mins; format: ADME, subcellular, Canis lupus familiaris; conditions: read-out: Stability; outline: as §1
[4] = Clearance in Lewis rat at 1 mg/kg, iv; format: ADME, organism-based; parameters: dose 1 mg/kg, route intravenous; conditions: in vivo
[5] = Volume of distribution at steady state in Lewis rat at 1 mg/kg, iv; format: ADME, organism-based; parameters: dose 1 mg/kg, route intravenous; conditions: in vivo, read-out: Vdss
[6] = Half life in Lewis rat at 1 mg/kg, iv; format: ADME, organism-based; parameters: dose 1 mg/kg, route intravenous; conditions: in vivo
[7] = AUC in Lewis rat at 1 mg/kg, iv; format: ADME, organism-based; parameters: dose 1 mg/kg, route intravenous; conditions: plasma
[8] = Bioavailability in Lewis rat at 1 mg/kg, iv; format: ADME, organism-based; conditions: in vivo
[9] = Clearance in Beagle dog at 1 mg/kg, iv; format: ADME, organism-based, Canis lupus familiaris; parameters: dose 1 mg/kg, route intravenous; conditions: in vivo
[10] = Volume of distribution at steady state in Beagle dog at 1 mg/kg, iv; format: ADME, organism-based, Canis lupus familiaris; parameters: dose 1 mg/kg, route intravenous; conditions: in vivo, read-out: Vdss
[11] = Half life in Beagle dog at 1 mg/kg, iv; format: ADME, organism-based, Canis lupus familiaris; parameters: dose 1 mg/kg, route intravenous; conditions: in vivo
[12] = AUC in Beagle dog at 1 mg/kg, iv; format: ADME, organism-based, Canis lupus familiaris; parameters: dose 1 mg/kg, route intravenous; conditions: plasma
[13] = Bioavailability in Beagle dog at 1 mg/kg, iv; format: ADME, organism-based, Canis lupus familiaris; conditions: in vivo
[14] = tested on: Mus musculus; assay: Inhibition of LPS-induced TNF production in mouse at 30 mg/kg, po; format: functional
[15] = tested on: PBMC; assay: Inhibition of LPS-induced TNF release in human PBMC; format: functional, cell-based
[16] = Clearance in Lewis rat at 5 mg/kg, iv; format: ADME, organism-based; parameters: dose 5 mg/kg, route intravenous; conditions: in vivo
[17] = Volume of distribution at steady state in Lewis rat at 5 mg/kg, iv; format: ADME, organism-based; parameters: dose 5 mg/kg, route intravenous; conditions: in vivo, read-out: Vdss
[18] = Half life in Lewis rat at 5 mg/kg, iv; format: ADME, organism-based; parameters: dose 5 mg/kg, route intravenous; conditions: in vivo
[19] = AUC in Lewis rat at 5 mg/kg, iv; format: ADME, organism-based; parameters: dose 5 mg/kg, route intravenous; conditions: plasma
[20] = Bioavailability in Lewis rat at 5 mg/kg, iv; format: ADME, organism-based; conditions: in vivo
[21] = target: Glycogen synthase kinase-3 beta (Homo sapiens, UniProt P49841); assay: Inhibition of GSK3-beta
[22] = target: RAC-gamma serine/threonine-protein kinase (Homo sapiens, UniProt Q9Y243); assay: Inhibition of AKT3
[23] = target: Cyclin-dependent kinase 2 (Homo sapiens, UniProt P24941); assay: Inhibition of CDK2/CyclinA
[24] = target: Macrophage colony-stimulating factor 1 receptor (Homo sapiens, UniProt P07333); assay: Inhibition of C-FMS
[25] = target: Receptor tyrosine-protein kinase erbB-2 (Homo sapiens, UniProt P04626); assay: Inhibition of ERBB2
[26] = target: Receptor tyrosine-protein kinase erbB-4 (Homo sapiens, UniProt Q15303); assay: Inhibition of ERBB4
[27] = target: [Pyruvate dehydrogenase (acetyl-transferring)] kinase isozyme 4, mitochondrial (Homo sapiens, UniProt Q16654); assay: Inhibition of PDHK4
[28] = target: Angiopoietin-1 receptor (Homo sapiens, UniProt Q02763); assay: Inhibition of TIE2
[29] = target: Vascular endothelial growth factor receptor 2 (Homo sapiens, UniProt P35968); assay: Inhibition of VEGFR2

Chain of Mitogen-activated protein kinase 14 (Q16539 whole entry, the tested form may be a part): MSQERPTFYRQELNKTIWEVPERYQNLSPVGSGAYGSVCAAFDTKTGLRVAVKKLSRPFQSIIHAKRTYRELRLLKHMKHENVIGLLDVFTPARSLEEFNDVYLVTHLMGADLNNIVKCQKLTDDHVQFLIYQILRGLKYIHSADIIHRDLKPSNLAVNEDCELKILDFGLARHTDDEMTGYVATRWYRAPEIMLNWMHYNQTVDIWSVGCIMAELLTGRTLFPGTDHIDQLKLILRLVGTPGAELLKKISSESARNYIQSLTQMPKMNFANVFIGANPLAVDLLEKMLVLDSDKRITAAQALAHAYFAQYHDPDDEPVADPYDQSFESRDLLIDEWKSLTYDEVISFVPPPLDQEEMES
Chain of [Pyruvate dehydrogenase (acetyl-transferring)] kinase isozyme 4, mitochondrial (Q16654 whole entry): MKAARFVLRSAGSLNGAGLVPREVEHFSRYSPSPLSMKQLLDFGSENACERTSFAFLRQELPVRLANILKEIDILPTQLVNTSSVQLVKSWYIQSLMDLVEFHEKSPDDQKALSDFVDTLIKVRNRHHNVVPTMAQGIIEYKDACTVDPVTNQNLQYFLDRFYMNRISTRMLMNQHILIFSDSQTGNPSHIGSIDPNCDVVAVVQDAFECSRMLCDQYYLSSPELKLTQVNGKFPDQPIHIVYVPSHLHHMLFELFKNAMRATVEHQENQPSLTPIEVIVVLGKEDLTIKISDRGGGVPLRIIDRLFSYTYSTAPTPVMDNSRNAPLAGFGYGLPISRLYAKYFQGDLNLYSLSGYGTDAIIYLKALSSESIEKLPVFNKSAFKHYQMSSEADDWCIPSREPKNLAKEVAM
Chain of RAC-gamma serine/threonine-protein kinase (Q9Y243 whole entry): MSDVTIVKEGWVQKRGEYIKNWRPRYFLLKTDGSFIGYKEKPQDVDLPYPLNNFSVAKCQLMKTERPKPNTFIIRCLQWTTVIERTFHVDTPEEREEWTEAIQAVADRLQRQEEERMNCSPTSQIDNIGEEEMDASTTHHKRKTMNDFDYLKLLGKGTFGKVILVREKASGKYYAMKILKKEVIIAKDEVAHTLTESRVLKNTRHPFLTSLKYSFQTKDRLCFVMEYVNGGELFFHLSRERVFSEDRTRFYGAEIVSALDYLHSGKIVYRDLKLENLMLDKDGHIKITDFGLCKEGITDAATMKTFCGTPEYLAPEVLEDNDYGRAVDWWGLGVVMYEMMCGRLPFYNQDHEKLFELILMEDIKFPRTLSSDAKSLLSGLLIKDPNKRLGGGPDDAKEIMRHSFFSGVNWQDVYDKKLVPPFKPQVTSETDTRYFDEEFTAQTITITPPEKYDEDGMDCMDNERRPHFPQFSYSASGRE
Chain of Glycogen synthase kinase-3 beta (P49841 whole entry): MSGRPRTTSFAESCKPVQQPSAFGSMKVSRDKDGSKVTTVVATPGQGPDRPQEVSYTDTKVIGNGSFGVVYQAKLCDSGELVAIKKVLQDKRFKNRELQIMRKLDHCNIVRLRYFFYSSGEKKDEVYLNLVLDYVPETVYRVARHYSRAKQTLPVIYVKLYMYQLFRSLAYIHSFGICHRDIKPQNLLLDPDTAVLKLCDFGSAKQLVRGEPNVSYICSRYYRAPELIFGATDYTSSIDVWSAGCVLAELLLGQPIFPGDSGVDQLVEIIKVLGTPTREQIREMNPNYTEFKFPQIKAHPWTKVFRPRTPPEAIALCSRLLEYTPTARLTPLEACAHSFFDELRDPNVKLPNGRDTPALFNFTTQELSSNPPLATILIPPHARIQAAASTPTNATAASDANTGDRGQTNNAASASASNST
Chain of Angiopoietin-1 receptor (Q02763 whole entry): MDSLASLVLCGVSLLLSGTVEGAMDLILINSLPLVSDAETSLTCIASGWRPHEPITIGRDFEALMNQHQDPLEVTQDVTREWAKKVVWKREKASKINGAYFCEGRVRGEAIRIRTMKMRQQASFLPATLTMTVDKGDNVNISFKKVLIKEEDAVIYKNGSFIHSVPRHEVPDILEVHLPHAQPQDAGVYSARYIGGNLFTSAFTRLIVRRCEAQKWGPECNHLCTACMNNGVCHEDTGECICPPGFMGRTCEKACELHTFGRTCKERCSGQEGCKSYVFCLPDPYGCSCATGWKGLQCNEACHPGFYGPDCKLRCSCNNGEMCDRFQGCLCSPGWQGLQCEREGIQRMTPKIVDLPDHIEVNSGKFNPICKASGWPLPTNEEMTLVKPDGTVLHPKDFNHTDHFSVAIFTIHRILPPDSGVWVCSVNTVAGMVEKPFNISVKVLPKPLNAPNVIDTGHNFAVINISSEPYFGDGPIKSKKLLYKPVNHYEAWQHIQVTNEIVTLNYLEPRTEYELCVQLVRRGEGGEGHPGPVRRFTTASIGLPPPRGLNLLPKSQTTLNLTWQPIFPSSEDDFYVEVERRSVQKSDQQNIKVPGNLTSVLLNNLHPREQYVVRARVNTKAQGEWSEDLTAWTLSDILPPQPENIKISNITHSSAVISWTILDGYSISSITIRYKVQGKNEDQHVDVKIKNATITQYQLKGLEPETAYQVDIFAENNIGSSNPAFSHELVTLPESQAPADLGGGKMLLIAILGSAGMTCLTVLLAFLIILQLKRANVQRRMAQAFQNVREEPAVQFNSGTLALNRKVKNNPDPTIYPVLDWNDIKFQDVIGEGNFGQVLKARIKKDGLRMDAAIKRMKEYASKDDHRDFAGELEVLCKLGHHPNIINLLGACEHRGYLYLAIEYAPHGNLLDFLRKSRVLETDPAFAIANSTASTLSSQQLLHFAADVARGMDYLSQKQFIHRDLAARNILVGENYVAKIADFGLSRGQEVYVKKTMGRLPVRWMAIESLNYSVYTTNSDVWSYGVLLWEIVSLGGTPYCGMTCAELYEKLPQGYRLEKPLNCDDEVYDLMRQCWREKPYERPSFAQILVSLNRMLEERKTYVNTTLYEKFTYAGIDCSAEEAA
Chain of Receptor tyrosine-protein kinase erbB-2 (P04626 whole entry): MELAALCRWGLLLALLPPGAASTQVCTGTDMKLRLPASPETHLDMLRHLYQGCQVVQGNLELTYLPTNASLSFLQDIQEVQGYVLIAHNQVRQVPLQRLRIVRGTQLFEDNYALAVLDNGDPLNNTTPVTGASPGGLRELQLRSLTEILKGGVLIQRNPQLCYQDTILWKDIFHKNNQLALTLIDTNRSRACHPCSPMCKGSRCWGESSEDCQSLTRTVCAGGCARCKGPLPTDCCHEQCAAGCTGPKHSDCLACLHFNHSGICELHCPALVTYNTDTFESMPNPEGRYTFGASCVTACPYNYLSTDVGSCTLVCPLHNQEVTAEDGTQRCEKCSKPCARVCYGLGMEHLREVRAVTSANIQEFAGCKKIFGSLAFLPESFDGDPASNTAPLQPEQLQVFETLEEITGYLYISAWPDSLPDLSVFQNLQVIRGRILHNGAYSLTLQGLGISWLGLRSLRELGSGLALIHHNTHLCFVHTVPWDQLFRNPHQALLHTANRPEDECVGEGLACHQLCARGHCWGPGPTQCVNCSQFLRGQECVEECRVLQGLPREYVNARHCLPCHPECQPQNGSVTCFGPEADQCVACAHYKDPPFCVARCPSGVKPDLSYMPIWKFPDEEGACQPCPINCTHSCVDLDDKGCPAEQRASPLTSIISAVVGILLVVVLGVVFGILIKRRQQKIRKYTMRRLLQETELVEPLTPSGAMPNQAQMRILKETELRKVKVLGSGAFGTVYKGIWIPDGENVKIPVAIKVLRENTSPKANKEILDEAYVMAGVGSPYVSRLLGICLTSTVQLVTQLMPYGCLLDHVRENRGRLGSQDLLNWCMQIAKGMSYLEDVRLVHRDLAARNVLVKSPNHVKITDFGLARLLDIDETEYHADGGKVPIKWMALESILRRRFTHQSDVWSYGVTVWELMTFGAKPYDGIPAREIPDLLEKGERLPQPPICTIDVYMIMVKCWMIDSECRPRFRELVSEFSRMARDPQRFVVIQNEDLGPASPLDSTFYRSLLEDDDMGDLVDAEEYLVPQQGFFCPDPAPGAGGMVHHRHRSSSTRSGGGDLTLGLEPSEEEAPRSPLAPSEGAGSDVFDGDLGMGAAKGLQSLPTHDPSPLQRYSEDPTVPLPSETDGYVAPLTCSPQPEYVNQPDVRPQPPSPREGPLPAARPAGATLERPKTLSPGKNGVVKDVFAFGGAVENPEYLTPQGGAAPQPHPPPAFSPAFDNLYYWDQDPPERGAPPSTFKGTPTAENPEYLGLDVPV
Chain of Macrophage colony-stimulating factor 1 receptor (P07333 whole entry): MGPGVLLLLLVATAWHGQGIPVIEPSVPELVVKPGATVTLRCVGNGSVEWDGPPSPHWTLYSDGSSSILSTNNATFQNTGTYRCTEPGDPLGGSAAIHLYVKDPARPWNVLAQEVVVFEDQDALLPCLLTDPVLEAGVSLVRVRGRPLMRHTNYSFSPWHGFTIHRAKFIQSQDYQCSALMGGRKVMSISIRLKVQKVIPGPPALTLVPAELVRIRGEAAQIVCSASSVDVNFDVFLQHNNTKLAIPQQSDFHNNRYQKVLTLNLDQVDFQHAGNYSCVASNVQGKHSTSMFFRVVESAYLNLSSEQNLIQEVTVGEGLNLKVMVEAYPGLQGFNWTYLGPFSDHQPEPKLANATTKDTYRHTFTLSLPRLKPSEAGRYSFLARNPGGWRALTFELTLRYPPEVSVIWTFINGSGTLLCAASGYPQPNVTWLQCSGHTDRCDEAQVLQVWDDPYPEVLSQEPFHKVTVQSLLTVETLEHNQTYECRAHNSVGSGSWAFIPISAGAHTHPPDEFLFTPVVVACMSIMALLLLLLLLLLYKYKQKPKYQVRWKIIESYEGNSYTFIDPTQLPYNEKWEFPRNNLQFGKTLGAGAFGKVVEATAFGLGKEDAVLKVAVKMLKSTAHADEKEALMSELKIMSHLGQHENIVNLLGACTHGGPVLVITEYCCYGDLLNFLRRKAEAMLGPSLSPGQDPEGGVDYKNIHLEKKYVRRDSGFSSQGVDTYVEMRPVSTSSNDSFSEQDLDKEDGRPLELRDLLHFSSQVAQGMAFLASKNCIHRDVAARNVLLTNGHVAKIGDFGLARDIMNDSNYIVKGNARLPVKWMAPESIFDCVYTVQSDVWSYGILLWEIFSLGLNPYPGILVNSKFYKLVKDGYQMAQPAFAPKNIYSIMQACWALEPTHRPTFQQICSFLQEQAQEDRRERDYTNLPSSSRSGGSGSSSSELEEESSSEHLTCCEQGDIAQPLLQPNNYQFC

IC50 [1]: 280 nM
SMILES: Cc1cccn2nc(-c3ccc(F)cc3)c(-c3ccncc3)c12

IC50 [1]: 150 nM
metabolised at 0.5 h [2]: 99%
metabolised at 0.5 h [3]: 81%
SMILES: Cc1ccc2c(-c3ccncc3)c(-c3ccc(F)cc3)nn2c1

IC50 [1]: 150 nM
metabolised at 0.5 h [2]: 43%
metabolised at 0.5 h [3]: 93%
SMILES: Cc1cccc2c(-c3ccncc3)c(-c3ccc(F)cc3)nn12

IC50 [1]: 200 nM
metabolised at 0.5 h [2]: 0%
metabolised at 0.5 h [3]: 0%
clearance [4]: 34 mL/min/kg
Vd [5]: 5.4 L/kg
half-life [6]: 2.5 h
AUC [7]: 500 ng·h/mL
bioavailability [8]: 84%
SMILES: Fc1ccc(-c2nn3cc(C(F)(F)F)ccc3c2-c2ccncc2)cc1

IC50 [1]: 140 nM
SMILES: N#Cc1ccc2c(-c3ccncc3)c(-c3ccc(F)cc3)nn2c1

IC50 [1]: 170 nM
metabolised at 0.5 h [2]: 8%
metabolised at 0.5 h [3]: 18%
SMILES: Fc1ccc(-c2nn3c(OC4CCCC4)cccc3c2-c2ccncc2)cc1

IC50 [1]: 150 nM
SMILES: Fc1ccc(-c2nn3cc(Cl)ccc3c2-c2ccncc2)cc1

IC50 [1]: 240 nM
metabolised at 0.5 h [2]: 21%
metabolised at 0.5 h [3]: 39%
SMILES: Fc1ccc(-c2nn3cccc(F)c3c2-c2ccncc2)cc1

IC50 [1]: 70 nM
metabolised at 0.5 h [2]: 0%
metabolised at 0.5 h [3]: 0%
clearance [4]: 40 mL/min/kg
Vd [5]: 5.4 L/kg
half-life [6]: 2.1 h
AUC [7]: 500 ng·h/mL
bioavailability [8]: 72%
clearance [9]: 17 mL/min/kg
Vd [10]: 8.2 L/kg
half-life [11]: 6.5 h
AUC [12]: 1500 ng·h/mL
bioavailability [13]: 32%
SMILES: Fc1ccc(-c2nn3c(OCC(F)(F)F)cccc3c2-c2ccncc2)cc1

IC50 [1]: 160 nM
metabolised at 0.5 h [2]: 1%
metabolised at 0.5 h [3]: 23%
SMILES: Fc1ccc(-c2nn3cc(F)ccc3c2-c2ccncc2)cc1

IC50 [1]: 150 nM
metabolised at 0.5 h [2]: 37%
metabolised at 0.5 h [3]: 84%
SMILES: Fc1ccc(-c2nn3c(Cl)cccc3c2-c2ccncc2)cc1

IC50 [1]: 50 nM
SMILES: CCOc1cccc2c(-c3ccncc3)c(-c3ccc(F)cc3)nn12

IC50 [1]: 160 nM
metabolised at 0.5 h [2]: 60%
clearance [4]: 83 mL/min/kg
Vd [5]: 2 L/kg
half-life [6]: 1.2 h
AUC [7]: 200 ng·h/mL
SMILES: Cc1ccn2nc(-c3ccc(F)cc3)c(-c3ccncc3)c2c1

IC50 [1]: 120 nM
metabolised at 0.5 h [2]: 27%
metabolised at 0.5 h [3]: 81%
clearance [16]: 49 mL/min/kg
Vd [17]: 3.2 L/kg
half-life [18]: 1.2 h
AUC [19]: 1700 ng·h/mL
bioavailability [20]: 50%
clearance [9]: 34 mL/min/kg
Vd [10]: 3.8 L/kg
half-life [11]: 1.9 h
AUC [12]: 500 ng·h/mL
bioavailability [13]: 18%
IC50 [21]: 2200 nM
IC50 [22]: > 10000 nM
IC50 [23]: > 10000 nM
IC50 [24]: > 10000 nM
IC50 [25]: > 10000 nM
IC50 [26]: > 10000 nM
IC50 [27]: > 10000 nM
IC50 [28]: > 10000 nM
IC50 [29]: > 10000 nM
SMILES: Fc1ccc(-c2nn3ccccc3c2-c2ccncc2)cc1 [GW434756X]
inhibition in vivo at 30 mg/kg [14]: 65%
IC50 [15]: 300 nM
